# Reference: PMC7386824 (Journal of medicinal chemistry, 2020)
# “Also recorded” adds a separate entry of the source.
# Columns and labels:
# [1] = tested on: HCMV Towne; assay: viral DNA replication and DNA load in supernatants, US17 real-time PCR; assay type: cell-based, human cytomegalovirus; conditions: HCMV Towne MOI 0.1; NFU1827 5 μM, MLS8554 2 μM, MLS8091 1.5 μM, NCGC2955 3 μM; GCV 5 μM
# [2] = tested on: HSV1; assay: plaque reduction assay, HSV1 clinical isolate in Vero cells; assay type: cell-based, herpes simplex 1
# [3] = tested on: MCMV Smith strain; assay: plaque reduction assay, MCMV in MEFs; assay type: cell-based, mouse CMV
# [4] = tested on: HSV2; assay: plaque reduction assay, HSV2 clinical isolate in Vero cells; assay type: cell-based, herpes simplex 2
# [5] = tested on: HCMV Towne; assay: add-on and removal assays, luciferase activity at 72 hpi; assay type: cell-based, human cytomegalovirus; conditions: for HCMV suppression when compound removed at 6 h (removal assay) / activity when added at or after 24 hpi (add-on assay): HCMV Towne MOI 1, luciferase 72 hpi; for time of anti-HCMV activity: add-on and removal assays; for timing of activity in the add-on assay / timing of activity in the removal assay: compared with GCV
# [6] = tested on: HCMV Towne; assay: Western blot of viral protein expression in HCMV-infected HFFs; assay type: cell-based, human cytomegalovirus
# [7] = tested on: HCMV Towne; assay: HCMV entry, indirect immunofluorescence assay for pp65; assay type: cell-based, human cytomegalovirus; conditions: 24 h pretreatment; MLS8969 3 μM, heparin 30 μM, GCV 5 μM; IFA 2 hpi
# [8] = tested on: HCMV Towne; assay: drug combination with letermovir, plaque reduction assay, Bliss model; assay type: cell-based, human cytomegalovirus; conditions: Human betaherpesvirus 5, read-out: EC50 (Compound 1, letermovir alone)
# [9] = tested on: MEFs; assay: toxicity to MEFs; assay type: cell-based, mouse
# Outline: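 Uninfected mouse embryonic fibroblasts were exposed to test compound for 72 h or 8–10 days, the same time points as the antiviral assays. MTT (5 mg/mL stock in PBS) was then added, the plates were shaken at 150 rpm for 5 min and incubated at 37 °C for 2–3 h. Formazan formed by living cells was read as absorbance at 560 nm.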
# [10] = tested on: HCMV Towne (pp28-luciferase); assay: pp28-luciferase recombinant HCMV Towne, luciferase activity at 72 hpi in HFFs; assay type: cell-based, human cytomegalovirus
# [11] = tested on: EBV; assay: inhibition of lytic EBV replication in AKATA cells, real-time PCR; assay type: cell-based, Epstein Barr virus
Compound,viral DNA replication in cells [1],viral DNA yield in supernatants [1],activity against HSV1 (in words) [2],activity against MCMV (in words) [3],activity against HSV2 (in words) [4],"viral protein expression (Western blot) ([6]; MOI 1, 72 hpi)",inhibition of HCMV entry (pp65 nuclear staining) [7],further results
"CCN1CCN(CCCNC(=O)c2ccc3c(c2)sc2nc(-c4ccc(OC)cc4)cn23)CC1 [NFU1827, N-[3-(4-ethylpiperazin-1-yl)propyl]-4-(4-methoxyphenyl)-7-thia-2,5-diazatricyclo [6.4.0.02,6] dodeca-1(8),3,5,9,11-pentaene-10-carboxamide]",significantly reduced,significantly reduced,no activity,no activity,no activity,reduced the level of both IE1 and IE2,,HCMV suppression when compound removed at 6 h (removal assay) [5]: significant HCMV suppression; activity when added at or after 24 hpi (add-on assay) [5]: lost its ability to inhibit HCMV; time of anti-HCMV activity [5]: 0–24 hpi
"Nc1nc2c(ncn2COC(CO)CO)c(=O)[nH]1 [GCV, Ganciclovir]",,,,,,,did not affect pp65 nuclear staining,
COc1cccc(N2CCN(C3=Nc4c(F)cccc4[C@H](CC(=O)O)N3c3cc(C(F)(F)F)ccc3OC)CC2)c1 [Letermovir],,,,,,,,EC50 [8]: 1.1 ± 0.1 nM
"CC(C)NC(=O)C1CCN(C(=O)c2cc3sccc3n2Cc2ccc(Cl)cc2)CC1 [NCGC2955, 1-(4-(4-chIorobenzyl)-4H-thieno[3,2-b]pyrrole-5-carbonyl)-N-isopropyIpiperidine-4-carboxamide]",modest,modest,,,,strong reduction in viral protein expression including IE1 and IE2,,concentration at which toxicity to MEFs was observed [9]: ≥ 10 µM; dose response in pp28-luciferase assay [10]: did not show a full dose response; timing of activity in the add-on assay [5]: overlapped with that of GCV; timing of activity in the removal assay [5]: longer activity than GCV
Nc1c(S(=O)(=O)c2cccs2)c2nc3ccccc3nc2n1Cc1ccccc1 [MLS8091],higher than that achieved with GCV,not significantly different from GCV,did not inhibit,did not inhibit,did not inhibit,Inhibition of all viral proteins,,activity against EBV (in words) [11]: did not inhibit; also recorded: not active; timing of activity in the add-on assay [5]: overlapped with that of GCV; timing of activity in the removal assay [5]: showed earlier effects
Heparin,,,,,,,inhibited HCMV entry,
COc1ccc(Cl)cc1C(=O)Nc1ccc(NC(=O)c2ccco2)cc1 [MLS8969],,,did not inhibit,did not inhibit,did not inhibit,no inhibition of viral protein expression,inhibited HCMV entry only at MOI of 0.1,"activity against EBV (in words) [11]: did not inhibit; reduction of luciferase activity ([10]; compound added after infection, MOI of 1 PFU/cell, 72 hpi): minimal reduction in luciferase activity; inhibition of luciferase activity ([10]; compound added before infection, range of MOIs): MOI-dependent inhibition of luciferase activity; viral protein expression (Western blot) ([6]; pretreatment followed by infection at low MOI (0.01), 72 hpi): decreased IE1/2, pp65, UL84 and UL44 protein levels"
CCc1ccc(NC(=O)[C@H](Cc2c[nH]c3ccccc23)NC(=O)[C@@H]2Cc3ccccc3CN2)cc1 [MLS8554],significantly reduced,significantly reduced,active,,active,"reduced IE2, UL44, UL84 and pp65 protein levels",,HCMV suppression when compound removed at 6 h (removal assay) [5]: near complete; activity when added at or after 24 hpi (add-on assay) [5]: activity was significantly reduced; time of anti-HCMV activity [5]: 0–24 hpi
